RAM inhibit = inhibitors of the yeast RAM network; 190,000 compounds, 1.8% hits; S. cerevisiae dse1pr::URA3 reporter, 5-FOA growth OD615, 2 d; analog-sensitive cbk1-as2 kinase mutant strain; AID 868; inhibition, % at 50 µM;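 active = inhibition above a set limit, 3 SD over mean compound inhibition, cut at about 8.4% in these data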;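 note: 0% = DMSO-only wells with no growth and 100% = 10 µM 1-NA-PP1 full growth; inhibition rescues growth on 5-FOA so higher OD means more RAM inhibition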
Yeast life ext = extends the lifespan of yeast. S. cerevisiae growth with nicotinamide, OD615; deaD strain in restrictive glucose medium. inhibition of the nicotinamide effect, % at 10 µM. 130,000 compounds, 0.68% hits;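 active = inhibition above a set limit, placed 3 SD over the median of all compounds, cut at about 26% in these data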;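 note: 0% = nicotinamide-treated wells and 100% = cells grown without nicotinamide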
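assay system = DeaD-strain S. cerevisiae | measured by = absorbance at 615 nm | probe or stimulus = nicotinamide 1.5 mM | buffer or medium = CSMM-D glucose medium, restrictive | times = 48 h at 30 °C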
Cl transport mod = modulators of human KCC2 chloride dependent transport; Q9H2X9; KCC2 cells, thallium flux FluoZin-2 fluorescence; B-score of Tl+ flux slope (higher = more flux/activation; lower = inhibition) at 10 µM; 190,000 compounds, 2.2% hits;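 active = thallium flux slope and its plate-corrected score both differing from the plate sample mean at a set confidence after two filtering rounds, in either direction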;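 note: slope of fluorescence scaled to starting intensity during 10 to 20 s after thallium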
Target sequence (Q9H2X9 whole entry, looked up): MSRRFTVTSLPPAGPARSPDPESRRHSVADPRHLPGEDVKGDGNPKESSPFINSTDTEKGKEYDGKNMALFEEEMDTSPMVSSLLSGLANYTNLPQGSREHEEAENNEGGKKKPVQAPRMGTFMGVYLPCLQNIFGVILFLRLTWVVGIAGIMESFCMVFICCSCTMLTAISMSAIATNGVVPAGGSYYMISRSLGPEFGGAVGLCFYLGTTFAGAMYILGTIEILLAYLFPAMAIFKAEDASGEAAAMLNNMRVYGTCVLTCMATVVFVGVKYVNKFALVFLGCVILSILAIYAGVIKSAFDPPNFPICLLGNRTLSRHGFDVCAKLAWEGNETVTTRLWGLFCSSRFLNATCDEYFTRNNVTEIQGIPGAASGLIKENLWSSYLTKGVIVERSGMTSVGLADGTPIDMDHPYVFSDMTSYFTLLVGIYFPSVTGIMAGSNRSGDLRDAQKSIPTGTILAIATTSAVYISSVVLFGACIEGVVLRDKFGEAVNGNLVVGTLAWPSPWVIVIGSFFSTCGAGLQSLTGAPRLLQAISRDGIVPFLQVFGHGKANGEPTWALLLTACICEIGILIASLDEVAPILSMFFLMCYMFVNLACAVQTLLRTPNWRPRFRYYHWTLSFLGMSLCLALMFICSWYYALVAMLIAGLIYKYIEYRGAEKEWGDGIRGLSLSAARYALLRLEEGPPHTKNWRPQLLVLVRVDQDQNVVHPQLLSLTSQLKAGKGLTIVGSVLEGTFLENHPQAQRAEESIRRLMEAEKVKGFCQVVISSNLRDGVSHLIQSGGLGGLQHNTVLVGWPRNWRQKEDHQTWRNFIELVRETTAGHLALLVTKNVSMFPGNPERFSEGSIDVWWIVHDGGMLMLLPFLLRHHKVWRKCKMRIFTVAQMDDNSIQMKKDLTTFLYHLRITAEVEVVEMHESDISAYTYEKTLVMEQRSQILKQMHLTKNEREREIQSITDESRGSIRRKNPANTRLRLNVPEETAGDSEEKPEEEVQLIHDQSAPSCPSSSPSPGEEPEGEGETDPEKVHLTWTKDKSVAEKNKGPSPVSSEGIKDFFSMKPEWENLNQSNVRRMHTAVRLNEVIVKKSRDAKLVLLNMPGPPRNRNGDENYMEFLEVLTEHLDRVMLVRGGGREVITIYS
BB579 growth dn = chemicals that inhibit yeast BB579 growth in restrictive medium (lifespan-shortening candidates); S. cerevisiae BB579 growth, OD615, 48 h; inhibition, % at 10 µM; 140,000 compounds, 0.51% hits; AID 804;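 active = inhibition above a set limit, 3 SD over the mean compound inhibition, cut at about 44% in these data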
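controls = amphotericin B 10 µg/mL, positive | assay system = DeaD yeast strain BB579 | schedule = 48 h compound exposure at 30 °C after 4 h preincubation | detection = OD615 turbidity measurement | medium = restrictive CSMM-D medium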
WT yeast gro inh = growth inhibition of WT yeast, mitochondrial fusion screen; mitochondrial fusion phenotypic screen, WT strain; inhibition, % at 10 µM; 190,000 compounds, 2.1% hits; AID 1362; in the data active = inhibition above about 58%; tested in S. cerevisiae
KCC2 secondary = KCC2 (human) modulation, secondary assay; shares compounds with Cl transport mod; HEK293-KCC2, thallium flux, FluoZin2 fluorescence; hits give high values; normalised thallium flux (F/F0 slope) at 10 µM; 3,700 compounds, 15% hits; AID 1713;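 active = thallium flux slope above the same plate's solvent-only control mean plus 3 SD; inconclusive = the two replicate wells disagree; inactive = no significant difference from solvent-only control wells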
KCC2 bumet counter = thallium flux persisting under bumetanide in KCC2 cells, counter-screen secondary assay | shares compounds with Cl transport mod | AID 1714 | 3,700 compounds, 49% hits | normalized thallium flux at 10 µM | HEK293-KCC2 + bumetanide/ouabain, thallium flux FluoZin2; hits give high values;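 active = thallium entry rate above the same plate's blocked-transporter control wells by more than 3 SD; inconclusive = the two repeat wells disagree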;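 note: raw slope of fluorescence over initial fluorescence between 10 and 20 s after thallium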
KCC2 sec2 = KCC2 (human) modulation, second secondary assay. shares compounds with Cl transport mod. HEK293-KCC2, thallium flux FluoZin2 fluorescence; actives lie on both sides; F/F0 rise rate, 10–20 s post-thallium. normalized thallium flux at 10 µM. 3,700 compounds, 23% hits. AID 1715;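 active = thallium flux slope more than 3 SD above or below the plate's solvent-only control mean, mostly below; inconclusive = the two repeat wells disagreed; inactive = no significant shift from solvent-only controls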;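 note: raw slope with 0.1% DMSO as baseline and bumetanide as block control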
HEK293 Tl flux = counter-screen for KCC2 modulators: effect in parental HEK293 cells; shares compounds with Cl transport mod; thallium flux FluoZin2, ouabain; baseline-ratio fluorescence slope, 10–20 s after thallium; thallium flux rate (normalised fluorescence) at 10 µM; 3,700 compounds, 46% hits; AID 1716;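 active = thallium flux rate significantly above the same plate's solvent-only control wells, beyond their mean plus 3 SD; inconclusive = the two replicate wells gave conflicting results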
KCC2 retest ouab = KCC2 (human) modulation, ouabain retest | raw Tl+ flux slope (below DMSO = inhibition, above = activation) at 10 µM | HEK293-KCC2, thallium flux FluoZin2 fluorescence; bidirectional: low = inhibitor, high = activator | 3,700 compounds, 48% hits | AID 1717 | shares compounds with Cl transport mod;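 active = thallium flux slope beyond 3 SD from same-plate DMSO control mean in most replicates, usually higher, sometimes lower; inconclusive = repeat tests gave conflicting results; inactive = no significant difference from controls in most replicates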;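 note: slope of initial-normalized fluorescence between seconds 10 and 20 after thallium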
HEK counter2 = counter-screen for KCC2 modulators: effect in parental HEK293 cells | shares compounds with Cl transport mod | thallium flux FluoZin-2 fluorescence slope | thallium flux slope at 10 µM | 3,700 compounds, 33% hits | AID 1718;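 active = thallium flux slope above the same plate's solvent-control mean plus 3 SD in both duplicate wells; inconclusive = duplicate wells that disagreed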;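 note: run without ouabain in cells lacking the KCC2 cotransporter; slope of fluorescence scaled to its starting value between 10 and 20 s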
An asterisk follows results filed as active. Only some compounds are listed: those with a hit (about 5.5% of all), similar ones and a draw of the others.

Screening CCc1ccc(Nc2nnc(SCc3cc(=O)n4ccsc4n3)s2)cc1 returned RAM inhibit 5.0, Yeast life ext -12.1, Cl transport mod -8.47*, BB579 growth dn -44.2, WT yeast gro inh 2.9, KCC2 secondary 0.00848, KCC2 bumet counter 0.00548, KCC2 sec2 0.0208*, HEK293 Tl flux 0.00573, KCC2 retest ouab 0.0115* and HEK counter2 0.00945.
COCc1nnc(NC(=O)CSc2ccccc2)s1 was read as RAM inhibit -0.6, Yeast life ext -5.5, Cl transport mod -4.81*, BB579 growth dn -24.0, WT yeast gro inh -2.4, KCC2 secondary 0.00803, KCC2 bumet counter 0.00568, KCC2 sec2 0.0365, HEK293 Tl flux 0.0044, KCC2 retest ouab 0.0212 and HEK counter2 0.0111.
Cc1cc(Nc2ccccc2)nc(NCc2ccccc2)n1 was read as RAM inhibit 4.1, Yeast life ext -2.0, Cl transport mod 0.177, BB579 growth dn -33.2 and WT yeast gro inh 64.3.
Cc1nc2ccc(NC(=O)Cc3c(F)cccc3Cl)cc2s1 was read as Cl transport mod 0.0567.
`Cc1ccc(C(=O)N(CN2CCCC2=O)c2ccccc2)cc1C` gave RAM inhibit 2.0, Yeast life ext -0.6, BB579 growth dn 13.4, WT yeast gro inh -12.2, KCC2 secondary 0.00856, KCC2 bumet counter 0.00639, KCC2 sec2 0.0285, HEK293 Tl flux 0.00728, KCC2 retest ouab 0.0204 and HEK counter2 0.00984.
`Cc1cc(-c2cc(C(=O)NCc3ccccc3)on2)nc(NC2CCCC2)n1` gave Cl transport mod -1.08.
CN1CCN(NC(=O)c2ccc(Cl)s2)CC1 was read as RAM inhibit 0.5, Cl transport mod 0.00171 and WT yeast gro inh 7.9.
CN1C(=O)C(N=Nc2ccccc2C(=O)O)N(C)C1=S (stereo not drawn) was read as RAM inhibit 6.1, Cl transport mod -4.73*, WT yeast gro inh -12.6, KCC2 secondary 0.00728, KCC2 bumet counter 0.00168*, KCC2 sec2 inconclusive, HEK293 Tl flux 0.00541*, KCC2 retest ouab 0.0146* and HEK counter2 0.00947.
For NC(=S)Nc1ncc(C(F)(F)F)cc1Cl the results were RAM inhibit -0.1, Cl transport mod 15.8*, WT yeast gro inh 9.7, KCC2 secondary 0.00646, KCC2 bumet counter 0.0586*, KCC2 sec2 0.0473*, HEK293 Tl flux 0.0357*, KCC2 retest ouab 0.047* and HEK counter2 0.0386*.
`Cc1nc(C(=O)NNC(=O)c2ccc(C(F)(F)F)cc2)cs1` gave Cl transport mod 5.09*, KCC2 secondary 0.0092, KCC2 bumet counter 0.0199*, KCC2 sec2 0.029, HEK293 Tl flux 0.0104*, KCC2 retest ouab inconclusive and HEK counter2 inconclusive.
For O=C(NNc1nc2cc3c(cc2s1)OCCO3)c1ccccc1 the results were RAM inhibit 0.4, Cl transport mod -0.45 and WT yeast gro inh 2.2.
Screening Cc1ccccc1C(=O)Nc1ccc(-c2nc3ccc(C(=O)c4ccccc4)cc3[nH]2)cc1 returned RAM inhibit 5.0, Yeast life ext -10.8, Cl transport mod -0.844, BB579 growth dn -31.5 and WT yeast gro inh -13.8.
For COc1ccc(Cc2nnc(SCC(=O)Nc3ncc(C)s3)o2)cc1 the results were RAM inhibit 0.9, Yeast life ext -10.8, BB579 growth dn -19.8 and WT yeast gro inh 10.6.
For C=CCn1c(=S)[nH]c2sccc2c1=O the results were RAM inhibit 0.1, Cl transport mod 7.77*, WT yeast gro inh -7.4, KCC2 secondary 0.00678, KCC2 bumet counter 0.0147*, KCC2 sec2 0.0357, HEK293 Tl flux 0.0166*, KCC2 retest ouab inconclusive and HEK counter2 0.0192*.
CCCCc1n[nH]c(=S)n1Cc1ccc(Cl)cc1 was read as RAM inhibit 1.1, Cl transport mod 4.22*, WT yeast gro inh 45.1, KCC2 secondary 0.00879, KCC2 bumet counter 0.0173*, KCC2 sec2 0.0343, HEK293 Tl flux 0.00941*, KCC2 retest ouab 0.0222 and HEK counter2 0.0107.
O=C(Nc1ccccc1C(=O)N/N=C/c1ccco1)c1ccc(F)cc1 was read as RAM inhibit 1.7, Yeast life ext 6.6, Cl transport mod 16.9*, BB579 growth dn -47.2, WT yeast gro inh 52.5, KCC2 secondary 0.0156*, KCC2 bumet counter 0.0635*, KCC2 sec2 0.0354, HEK293 Tl flux 0.0232*, KCC2 retest ouab inconclusive and HEK counter2 0.0123*.
CCOc1cc(C(=O)CCC(=O)OCC(=O)Nc2ccc(C)c(S(=O)(=O)N(C)C)c2)ccc1O was read as RAM inhibit 4.4, Cl transport mod 1.57 and WT yeast gro inh 0.2.
Screening COc1ccc(CC(=O)Nc2nc3ccccc3[nH]2)cc1 returned Cl transport mod 0.236.
Screening CCC(=O)Nc1ccc(C(=O)NNC(=O)COc2cccc(C)c2)cc1 returned RAM inhibit 3.9, Yeast life ext 5.4, Cl transport mod -0.334, BB579 growth dn -38.3 and WT yeast gro inh 1.1.
Screening Fc1ccc(NC(=S)NCc2ccccc2Cl)cc1 returned RAM inhibit 0.8, Yeast life ext -5.4, Cl transport mod -0.522, BB579 growth dn -12.4 and WT yeast gro inh 15.1.
COc1ccc(C2C(C(=O)c3ccco3)=C(O)C(=O)N2c2nnc(C)s2)cc1 (stereo not drawn) was read as RAM inhibit 0.3 and WT yeast gro inh -1.8.
Screening O=C(N/N=C/c1ccc(COc2ccc(Br)cc2)o1)c1ccco1 returned RAM inhibit 8.2, Yeast life ext 5.0, Cl transport mod -1.43, BB579 growth dn -12.8 and WT yeast gro inh -13.9.
CC(C)c1nc2sc3c(=O)[nH]cnc3c2c2c1CCC2 was read as RAM inhibit 1.9, Yeast life ext -3.5, Cl transport mod -0.349, BB579 growth dn -6.6 and WT yeast gro inh -1.3.

Assay outcomes from PubChem.
